PKD1 kinase inh: inhibitors of human PKD1 kinase, biochemical, fluorescence polarization; Serine/threonine-protein kinase D1 (Homo sapiens), Q15139; PKD1 kinase fluorescence polarization assay; inhibition, % (test concentration not listed); 0.056% of 200,000 active; AID 797, 2007; in the data active means inhibition above about 50%
KCC2 mod: KCC2 cotransporter modulators, thallium flux, primary screen, cell-based, HEK293 KCC2, FluoZin-2 fluorescence, MLSMR; Solute carrier family 12 member 5 (Homo sapiens), Q9H2X9; B-score of Tl+ flux slope (higher = more flux/activation; lower = inhibition) at 10 µM; KCC2 cells, thallium flux FluoZin-2 fluorescence; 2.2% of 190,000 active;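 active means thallium flux slope and its plate-corrected score both differing from the plate sample mean at a set confidence after two filtering rounds, in either direction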;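 further: slope of fluorescence scaled to starting intensity during 10 to 20 s after thallium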
MDM2 E3 inh: MDM2-luciferase reporter signal enhancers, primary screen, MDM2 E3 ligase inhibitor project, cell-based, luminescence, 1536-well; E3 ubiquitin-protein ligase Mdm2 (Homo sapiens), Q00987; cell-based MDM2 ubiquitination luciferase reporter, 2 h; 0 = plate control, 100 = twice control, blank-subtracted; signal enhancement, % at 5 µM; 0.11% of 210,000 active;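 active means signal enhancement of 30% or more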;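 further: luminescence tracks abundance of the self-degrading MDM2-luciferase fusion protein; higher signal means inhibition of MDM2 E3 ligase activity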
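system = mammalian cells stably expressing self-ubiquitinating, self-degrading MDM2 E3–luciferase fusion | quantity = 2000 cells per well seeded | incubation = 4 h cell settling then 2 h compound exposure, 37 °C | signal = SteadyLite luminescence, 15 min reagent step | benchmarks = plate control and blank wells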
Redox H2O2 prof: compounds producing H2O2 with reducing agent – biochemical, NIH compound library profiling, artefact control for MLSCN library redox annotation, primary screen; DTT-dependent redox cycling H2O2, phenol red/HRP absorbance; 100% = 100 µM peroxide control, 0% = buffer; activation, % at 10 µM; 0.03% of 200,000 active; AID 878, 2007;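 active means activation of at least 50% relative to the plate's high and low controls in the primary single-dose screen; inactive means activation below 50%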;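 further: compound incubated with DTT at 0.8 mM final as the reducing agent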
p97 inhibitor: inhibitors of human p97 ATPase, primary screen, biochemical. Transitional endoplasmic reticulum ATPase (Homo sapiens), P55072. recombinant p97 ATPase, Kinase-Glo ATP luminescence, 3 h. inhibition, % at 8 µM. 0.42% of 220,000 active. AID 1481, 2009; in the data active means inhibition above about 15%
Target sequence (P55072 whole entry, looked up): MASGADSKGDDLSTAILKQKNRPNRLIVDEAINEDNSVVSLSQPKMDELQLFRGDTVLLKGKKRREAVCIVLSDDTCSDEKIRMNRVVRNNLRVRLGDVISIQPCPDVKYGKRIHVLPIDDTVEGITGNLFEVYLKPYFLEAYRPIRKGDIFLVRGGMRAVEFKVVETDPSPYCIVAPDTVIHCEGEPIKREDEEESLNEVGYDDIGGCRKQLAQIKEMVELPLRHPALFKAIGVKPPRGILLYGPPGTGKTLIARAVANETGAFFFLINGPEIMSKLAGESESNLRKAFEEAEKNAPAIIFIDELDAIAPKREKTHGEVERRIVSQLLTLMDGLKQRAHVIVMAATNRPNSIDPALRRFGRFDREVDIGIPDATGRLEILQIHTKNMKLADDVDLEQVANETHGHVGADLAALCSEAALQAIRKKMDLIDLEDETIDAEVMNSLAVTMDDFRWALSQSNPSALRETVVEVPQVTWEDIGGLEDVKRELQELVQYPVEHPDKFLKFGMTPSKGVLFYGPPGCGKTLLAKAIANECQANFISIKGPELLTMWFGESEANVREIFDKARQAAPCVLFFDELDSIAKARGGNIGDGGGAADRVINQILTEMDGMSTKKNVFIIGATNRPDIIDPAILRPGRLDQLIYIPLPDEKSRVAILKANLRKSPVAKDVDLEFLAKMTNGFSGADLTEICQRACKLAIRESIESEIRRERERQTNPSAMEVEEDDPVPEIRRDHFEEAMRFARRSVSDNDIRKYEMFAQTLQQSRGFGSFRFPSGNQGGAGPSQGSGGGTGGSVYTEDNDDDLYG
ROMK primary: ROMK potassium channel modulators, primary screen, cell-based, thallium flux, MLSMR library. 2% of 130,000 active. Tet-inducible ROMK, thallium flux fluorescence; actives lie on both sides. B-score at 10 µM. AID 1918, 2009. ATP-sensitive inward rectifier potassium channel 1 (Homo sapiens), P48048;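 active means signal ratio slope over the read window, or its plate-corrected B-score, at least 3 SD from the plate mean, either direction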;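 further: B-score of the F/F0 ratio slope over 7 to 12 s after thallium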
KCC2 secondary: KCC2 modulators in sodium-free buffer, confirmation, cell-based, HEK293 KCC2, thallium flux, secondary assay; 15% of 3,700 active; normalised thallium flux (F/F0 slope) at 10 µM; FluoZin2 fluorescence; hits give high values; shares compounds with KCC2 mod;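 active means thallium flux slope above the same plate's solvent-only control mean plus 3 SD; inconclusive means the two replicate wells disagree; inactive means no significant difference from solvent-only control wells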
KCC2 bumet counter: thallium flux persisting under bumetanide in KCC2 cells, confirmation, counter-screen for KCC2 modulator project, cell-based, HEK293 KCC2, FluoZin2, secondary assay 3; AID 1714, 2009; 49% of 3,700 active; normalized thallium flux at 10 µM; HEK293-KCC2 + bumetanide/ouabain; hits give high values; shares compounds with KCC2 mod;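 active means thallium entry rate above the same plate's blocked-transporter control wells by more than 3 SD; inconclusive means the two repeat wells disagree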;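 further: raw slope of fluorescence over initial fluorescence between 10 and 20 s after thallium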
KCC2 sec2: KCC2 modulators without ouabain present, confirmation, cell-based, HEK293 KCC2, thallium flux, FluoZin2, secondary assay 2. shares compounds with KCC2 mod. thallium flux FluoZin2 fluorescence; actives lie on both sides; F/F0 rise rate, 10–20 s post-thallium. normalized thallium flux at 10 µM. 23% of 3,700 active;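 active means thallium flux slope more than 3 SD above or below the plate's solvent-only control mean, mostly below; inconclusive means the two repeat wells disagreed; inactive means no significant shift from solvent-only controls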
HEK293 Tl flux: thallium flux modulation in parental HEK cells, confirmation, counter-screen for KCC2 modulator project, cell-based, counterscreen 1; 46% of 3,700 active; AID 1716, 2009; shares compounds with KCC2 mod; HEK293 parental cells, thallium flux FluoZin2, ouabain; baseline-ratio fluorescence slope, 10–20 s after thallium; thallium flux rate (normalised fluorescence) at 10 µM;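 active means thallium flux rate significantly above the same plate's solvent-only control wells, beyond their mean plus 3 SD; inconclusive means the two replicate wells gave conflicting results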
KCC2 ouabain: KCC2 inhibitors and activators, ouabain retest, confirmation, HEK-KCC2 cells; HEK293-KCC2, thallium flux FluoZin2 fluorescence; bidirectional: low = inhibitor, high = activator; raw Tl+ flux slope (below DMSO = inhibition, above = activation) at 10 µM; shares compounds with KCC2 mod; 48% of 3,700 active; AID 1717, 2009;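 active means thallium flux slope beyond 3 SD from same-plate DMSO control mean in most replicates, usually higher, sometimes lower; inconclusive means repeat tests gave conflicting results; inactive means no significant difference from controls in most replicates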;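 further: slope of initial-normalized fluorescence between seconds 10 and 20 after thallium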
HEK counter2: native HEK Tl+ uptake effects, second counter-screen – HEK cells, counterscreen 2, counter-screen for KCC2 modulator project, confirmation; shares compounds with KCC2 mod; 33% of 3,700 active; thallium flux slope at 10 µM; HEK293 parental, thallium flux FluoZin-2 fluorescence slope;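 active means thallium flux slope above the same plate's solvent-control mean plus 3 SD in both duplicate wells; inconclusive means duplicate wells that disagreed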;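 further: run without ouabain in cells lacking the KCC2 cotransporter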
Large screens that a line does not name were inactive (follow-up assays come after a bar, where shown). Hits are enriched below; roughly 3.4% of the tested compounds scored in any of these assays.

C/C(=N\NC(=O)c1cccc([N+](=O)[O-])c1)c1cccs1	KCC2 mod 3.8 (no result: PKD1 kinase inh, Redox H2O2 prof) | KCC2 secondary inactive | KCC2 bumet counter 0.023 | KCC2 sec2 inactive | HEK293 Tl flux 0.017 | KCC2 ouabain inconclusive | HEK counter2 inconclusive
C=C(C)Cn1c(=S)[nH]c2ccccc2c1=O	KCC2 mod 25 | KCC2 secondary 0.014 | KCC2 bumet counter 0.074 | KCC2 sec2 inactive | HEK293 Tl flux 0.024 | KCC2 ouabain 0.049 | HEK counter2 0.014
CCOc1cccc(C(=O)NC(=S)Nc2cccc(C)c2)c1	KCC2 mod 6.4 | KCC2 secondary inactive | KCC2 bumet counter 0.011 | KCC2 sec2 inactive | HEK293 Tl flux 0.012 | KCC2 ouabain inconclusive | HEK counter2 0.015
COc1cc(/C=C2\SC(=S)N(NS(=O)(=O)c3ccc(C)cc3)C2=O)cc(OC)c1OC	KCC2 mod 7.8 (no result: PKD1 kinase inh, Redox H2O2 prof, ROMK primary) | KCC2 secondary inactive | KCC2 bumet counter 0.022 | KCC2 sec2 inactive | HEK293 Tl flux 0.014 | KCC2 ouabain inactive | HEK counter2 inactive
CC1=NN(c2nc(-c3ccc(C)cc3)cs2)C(=O)C1N=Nc1ccccc1O (centres undefined)	none
COc1cccc(N(C(=O)CCl)C(C(=O)NCCc2ccccc2)c2cccs2)c1 (centres undefined)	none
CN(C)S(=O)(=O)c1cccc(NC(=S)NN=C(Cc2ccccc2)Cc2ccccc2)c1	KCC2 mod 5.9 (no result: ROMK primary) | KCC2 secondary inactive | KCC2 bumet counter 0.0099 | KCC2 sec2 inactive | HEK293 Tl flux 0.014 | KCC2 ouabain inactive | HEK counter2 0.016
O=C(NC(=S)NNC(=O)c1cnccn1)c1ccc(Cl)cc1	KCC2 mod 9.1 (no result: PKD1 kinase inh, Redox H2O2 prof) | KCC2 secondary inactive | KCC2 bumet counter 0.013 | KCC2 sec2 inactive | HEK293 Tl flux inconclusive | KCC2 ouabain inconclusive | HEK counter2 inconclusive
S=C(NC1CCCCC1)NC1CC2C=CC1C2 (centres undefined)	none (no result: PKD1 kinase inh, Redox H2O2 prof)
O=C(Nc1nnc(-c2ccccc2)o1)Nc1ccccc1Cl	KCC2 mod 19.6 (no result: ROMK primary) | KCC2 secondary inconclusive | KCC2 bumet counter 0.0318 | KCC2 sec2 inactive | HEK293 Tl flux inconclusive | KCC2 ouabain 0.0364 | HEK counter2 inconclusive
O=C(NC(=S)Nc1cccc([N+](=O)[O-])c1)c1ccccc1	KCC2 mod 12 (no result: PKD1 kinase inh, Redox H2O2 prof, ROMK primary) | KCC2 secondary inactive | KCC2 bumet counter 0.03 | KCC2 sec2 inactive | HEK293 Tl flux inconclusive | KCC2 ouabain inactive | HEK counter2 inconclusive
CCCCNC(=O)c1onc(CSc2ccc(F)cc2)c1C(=O)NCCCC	none (no result: PKD1 kinase inh, Redox H2O2 prof, p97 inhibitor, ROMK primary)
C=CCn1c(O)c(N=NC(=O)C(O)c2ccccc2)c2ccccc21 (centres undefined)	none (no result: PKD1 kinase inh, Redox H2O2 prof, ROMK primary)
Cc1cc(Br)ccc1OCC(=O)NNC(=O)c1cnccn1	KCC2 mod 8.8 | KCC2 secondary inactive | KCC2 bumet counter 0.027 | KCC2 sec2 inconclusive | HEK293 Tl flux 0.022 | KCC2 ouabain 0.028 | HEK counter2 0.024
Cc1cc(/C=N/NC(N)=S)c(C)n1-c1ccc(Cl)c(Cl)c1	none
C=CCn1c(SCc2c(C)noc2C)nc2ccccc2c1=O	none
COc1ccc(CC(=O)N/N=C/c2cccn2-c2ccc([N+](=O)[O-])cc2)cc1OC	none (no result: ROMK primary)
COc1cc(C)nc(NC(=S)N(C)C(=O)c2ccccc2)n1	KCC2 mod 6.2 (no result: PKD1 kinase inh, Redox H2O2 prof, ROMK primary) | KCC2 secondary inactive | KCC2 bumet counter 0.019 | KCC2 sec2 inactive | HEK293 Tl flux 0.01 | KCC2 ouabain inactive | HEK counter2 0.012
CCOc1ccc(C(=O)NCCCN(CC)CC)cc1	none
O=c1c2ccccc2[nH]c(=S)n1Cc1ccc2c(c1)OCO2	KCC2 mod 10 | KCC2 secondary inconclusive | KCC2 bumet counter 0.012 | KCC2 sec2 inactive | HEK293 Tl flux 0.0098 | KCC2 ouabain inactive | HEK counter2 0.013
O=c1[nH]n(-c2cccc3cccnc23)c(=O)c2ccccc12	none (no result: ROMK primary)
Cc1[nH]nc2c1C(Cc1ccccc1)C(C#N)=C(N)O2 (centres undefined)	none (no result: ROMK primary)
CC(C)c1cc(C(=O)N2CCN(C(c3ccccc3)c3ccccc3)CC2)no1	none
CC(C)c1ccc(NC(=S)NNC(=O)c2cccs2)cc1	KCC2 mod 25 | KCC2 secondary inconclusive | KCC2 bumet counter 0.038 | KCC2 sec2 inactive | HEK293 Tl flux 0.018 | KCC2 ouabain inconclusive | HEK counter2 inconclusive
Cc1[nH]c(=S)sc1Cc1ccc(Cl)c(Cl)c1	KCC2 mod 48.6 | KCC2 secondary inconclusive | KCC2 bumet counter 0.0844 | KCC2 sec2 inconclusive | HEK293 Tl flux 0.0365 | KCC2 ouabain 0.0483 | HEK counter2 0.0149

From PubChem
